Source: the RNAGym collection of RNA variant scans (doi:10.1126/science.aae0568)
Variants at the floor of the assay were thinned out.

B1: tRNA (parent)
chain: GUUCCGUUGGCGUAAUGGUAACGCGUCUCCCUCCUAAGGAGAAGACUGCGGGUUCGAGUCCCGUACGGAACG

Variants of: B1
Experiment: yeast fitness relative to wild type (ratio to wild type); higher = fitter; tRNA-Arg(CCU), competitive growth, 37 C, YPD
Outline: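 Variants of the tRNA-Arg(CCU) gene were chemically synthesised with a 3% per-site mutation rate across 69 sites and placed at the native genomic locus in Saccharomyces cerevisiae. Six parallel replicates of the pooled strains were competed in YPD at 37°C for 24 hours, and gene amplicons from the start and end populations were read by 100-nucleotide paired-end sequencing. Darwinian fitness relative to wild type was derived from changes in genotype frequencies. Genotypes required ≥ 100 starting reads, and estimates < 0.5 were set to 0.5.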

**Q.** For GUUCCGUUGGCGUAAUGGUAAUGGGUCACCCUCCUAAGGAGAAGCCUGCGGGUUCGCGUCUCGUACGGAACG, which yeast fitness is on record?
**A.** Its yeast fitness is 0.581.

**Q.** With GUUCCGUUGGCGUAAUGGUAAUGGGUCACCCUCCUAAGGAGAAGCCUGCGAGUUCGCGUCUCGUACGGAACG as the variant, how does the yeast fitness read?
**A.** Its yeast fitness is ≤ 0.5.

**Q.** With GUUCCGUUGGCGUAAUGGUAAUGGGUCUCCCUCCCAAGGAGAAGACUGCGGGUUCCAGUCCCGUACGGAACG as the variant, how does the yeast fitness read?
**A.** The yeast fitness was ≤ 0.5.

**Q.** Which yeast fitness does the source give for GUUCCGUUGGCGUAAUGGUAAUGUGUCUCCCUCCUAAGGAGAAGACUGCGGGUUCGAGUCCCGUACGGAACG here?
**A.** Its yeast fitness is 0.885.

**Q.** With GUUCCGUUGGCGUAAUGGUAAUGUGUCUCCCUCCUCAGGAGAAGGCUGCGGGUUCCAGUCCCGUACGGAACG as the variant, how does the yeast fitness read?
**A.** Its yeast fitness is ≤ 0.5.

**Q.** For GUUCCGUUGGCGUAAUGGUAAUGUGUCUCCCUGCUAAGGAGAAGACUGCGGGUUGGAGUCCCGUACGGAACG, which yeast fitness is on record?
**A.** The yeast fitness was ≤ 0.5.

**Q.** With GUUCCGUUGGCGUAAUGGUAAUGUGUCUCCCUCCUAAGGAGAAGAUUGCGGGUUCGAGUCCCGUACGGAACG as the variant, how does the yeast fitness read?
**A.** Its yeast fitness is 0.654.

**Q.** Which yeast fitness does the source give for GUUCCGUUGGCGUAAUGGUAAUGUGUCUCCCUCCUAAGGAGAAGACUGCGGGUUCGAGUGCCGUACGGAACG here?
**A.** Its yeast fitness is ≤ 0.5.

**Q.** With GUUCCGUUGGCGUAAUGGUAAUGUGUCUCCCUCCUAAGGAGAAGACUGCCGGUUCGAGUCCCGUACGGAACG as the variant, how does the yeast fitness read?
**A.** Its yeast fitness is 0.618.

**Q.** For GUUCCGUUGGCGUAAUGGUAAUGUGUCCGCCUACUAAGGAGAAGACUGCGGGUUCGAGUCCCGUACGCAACG, which yeast fitness is on record?
**A.** The yeast fitness was 0.569.

**Q.** With GUUCCGUUGGCGUAAUGGUAAUGUGUCUCCCUCCAAAGGAGCAGACUGCGGGUUCGCGUCCCGUACGGAACG as the variant, how does the yeast fitness read?
**A.** Its yeast fitness is 0.638.

**Q.** Which yeast fitness does the source give for GUUCCGUUGGCGUAAUGGUAAUGUGUCUCCCUCCUAAGGAGAAGACCGCGGGUUCGAGUCCCGUACGGAACG here?
**A.** Its yeast fitness is 0.705.

**Q.** For GUUCCGUUGGCGUAAUGGUAAUGCGUAUCCCUCCUAAGGAGAAGGCUCCGGGUUCGAGUCCCGUACGGAACG, which yeast fitness is on record?
**A.** Its yeast fitness is ≤ 0.5.

**Q.** Which yeast fitness does the source give for GUUCCGUUGGCGUAAUGGUAAUGCGUGUCCCUCCUAAGGCGAAGACUGCGGGUUCGAGUCCCGUACGGAACG here?
**A.** Its yeast fitness is 0.55.

**Q.** For GUUCCGUUGGCGUAAUGGUAAUGCGUGUCCCUCCUAAGGGGGAGACUGCGGGUUCGAGUCCCGUACGGAACG, which yeast fitness is on record?
**A.** The yeast fitness was ≤ 0.5.

**Q.** For GUUCCGUUGGCGUAAUGGUAAUGCGUGUCCCUCCUAAGGAGAAGACUGCGGGUUCGCGUCCCGUACGGAACG, which yeast fitness is on record?
**A.** The yeast fitness was ≤ 0.5.

**Q.** With GUUCCGUUGGCGUAAUGGUAAUGCGUGUCCCUCCUAAGGAGAAGACUGCGGGUUCGAGUCCCGUAUGGUACG as the variant, how does the yeast fitness read?
**A.** The yeast fitness was ≤ 0.5.

**Q.** With GUUCCGUUGGCGUAAUGGUAAUGCGUGUCCCUCCUAAGGAAAAGACUGCGGGUUUGAGUCCCGUACGGAACG as the variant, how does the yeast fitness read?
**A.** Its yeast fitness is ≤ 0.5.

**Q.** With GUUCCGUUGGCGUAAUGGUAAUGCGUGGCCCGCCUAAGGAGAAGACUGCGGGUUCGAGUCCCGUACGGAACG as the variant, how does the yeast fitness read?
**A.** The yeast fitness was ≤ 0.5.

**Q.** For GUUCCGUUGGCGUAAUGGUAAUGCGUUUCCCUCCUAGGGAGAAGACUGCGGGUUCGAGUCCCGUACGGAACG, which yeast fitness is on record?
**A.** The yeast fitness was 0.643.

**Q.** For GUUCCGUUGGCGUAAUGGUAAUGCGUUUCCCUCCUAAGGAGUUGACCGCGGGUUCGAGUCCCGUACGGAACG, which yeast fitness is on record?
**A.** The yeast fitness was ≤ 0.5.

**Q.** Which yeast fitness does the source give for GUUCCGUUGGCGUAAUGGUAAUGCGUUUCCCUCCUAAGGAGAAGACUGCGGGUUCGGGUCCCGUACGGAACG here?
**A.** The yeast fitness was 0.53.

**Q.** With GUUCCGUUGGCGUAAUGGUAAUGCGUUUCCCUACUAAGGAGAAGACUGCGGGUUCGAGUCCCGUACGGAACG as the variant, how does the yeast fitness read?
**A.** Its yeast fitness is ≤ 0.5.

**Q.** With GUUCCGUUGGCGUAAUGGUAAUGCGUUUCCCUACUAAGGAGAAGACUGCGGGUUCGAGUUCGGUACGGAACG as the variant, how does the yeast fitness read?
**A.** The yeast fitness was 0.558.

**Q.** For GUUCCGUUGGCGUAAUGGUAAUGCGUUUCCCUCCUAAGGAGAACACUGCGGGUUCGAGUCCCGUACGGAACG, which yeast fitness is on record?
**A.** The yeast fitness was 0.659.

**Q.** With GUUCCGUUGGCGUAAUGGUAAUGCGUUUCCCUCCUAAGGAGAAGACUGCGAGUUCGUGUCGCGUACGGAACG as the variant, how does the yeast fitness read?
**A.** The yeast fitness was ≤ 0.5.

**Q.** Which yeast fitness does the source give for GUUCCGUUGGCGUAAUGGUAAUGCGUUUCCCUCCUAAGGAGAAGACUGCGGGUUCAAGUCCCGUACGGAACG here?
**A.** The yeast fitness was 0.51.

**Q.** With GUUCCGUUGGCGUAAUGGUAAUGCGUCUACCUCCUAAGGAGAAGACUGCGGGUUCGAGUCCCGUUCGGAACG as the variant, how does the yeast fitness read?
**A.** The yeast fitness was ≤ 0.5.

**Q.** With GUUCCGUUGGCGUAAUGGUAAUGCGUCUACCUCAUAAGGACAAGCCAGCGGGUUAGAGUCCCGUACGGAACG as the variant, how does the yeast fitness read?
**A.** The yeast fitness was ≤ 0.5.

**Q.** With GUUCCGUUGGCGUAAUGGUAAUGCGUCUGCCUCCUAAGGAGAAGACUGCGGGUUCGAGUCCCGUACGGAACG as the variant, how does the yeast fitness read?
**A.** Its yeast fitness is 0.657.

**Q.** With GUUCCGUUGGCGUAAUGGUAAUGCGUCUGCCUCCUAAGGCGAAGACUGCGGGUUCGCGUCCCGUACGGAACG as the variant, how does the yeast fitness read?
**A.** The yeast fitness was ≤ 0.5.

**Q.** Which yeast fitness does the source give for GUUCCGUUGGCGUAAUGGUAAUGCGUCUGCCUCCUAAGGAGGAGACUGCGGGUUCGAGUCCCGUACGGAACG here?
**A.** The yeast fitness was 0.697.

**Q.** For GUUCCGUUGGCGUAAUGGUAAUGCGUCUGCCUUCUAAGGAGAAGACUGCGGGUUCGAGUCUCGUACGGCACG, which yeast fitness is on record?
**A.** The yeast fitness was ≤ 0.5.

**Q.** Which yeast fitness does the source give for GUUCCGUUGGCGUAAUGGUAAUGCGUCUGCCUCGUAAGGAGUAGACUGCGGGUCCAAGUCCCGUACGGAACG here?
**A.** Its yeast fitness is ≤ 0.5.

**Q.** With GUUCCGUUGGCGUAAUGGUAAUGCGUCUUCCUCCUAUGGAGAAGACUGCGGGUUCGAGUCCCGUACGGAACG as the variant, how does the yeast fitness read?
**A.** The yeast fitness was ≤ 0.5.

**Q.** For GUUCCGUUGGCGUAAUGGUAAUGCGUCUUCCUUCUACGGAGAUGACUGCGGGUUAGAGUCCCGUACGGAACG, which yeast fitness is on record?
**A.** The yeast fitness was ≤ 0.5.

**Q.** Which yeast fitness does the source give for GUUCCGUUGGCGUAAUGGUAAUGCGUCUUCCUUCUACGGAGAAGACUGCGGGUUAGAGUCCCGUACGGAACG here?
**A.** The yeast fitness was 0.615.
